Experimental findings from ChEMBL document CHEMBL1134494, “2-Amino-6-arylsulfonylbenzonitriles as non-nucleoside reverse transcriptase inhibitors of HIV-1” (J Med Chem, 2001) are described below.

Experiment [1] relates to MT4. Nature of the experiment: Antiviral activity against HIV-1 infected MT-4 cells; No significant activity uM. The format is functional, cell-based. Conditions: Homo sapiens. The method, boiled down: (§1)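 HTLV-1-transformed MT4 cells were infected with HIV-1 strain 3B at 100× the amount giving a 50% drop in cell growth. They were cultured 5 days with a range of compound concentrations. IC50 is the concentration restoring 50% of infected-cell growth (cytopathic effect) relative to uninfected MT4 controls.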

Experiment [2] has as its system MT4. Nature of the experiment: Cell culture cytotoxicity against MT-4 cells. As to conditions: Homo sapiens. In kind it is functional, cell-based. The method, boiled down:
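MT4 cells were exposed to compound in parallel with the 5-day HIV-1 strain 3B cytopathic-effect assay. Compound-induced cytotoxicity is reported as the cell culture cytotoxicity IC50 (CCIC50).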

In experiment [3] the test system is MT4. The experiment in a line: Antiviral activity against HIV-1 infected MT-4 cells at a dose of 5 uM. As to conditions: Homo sapiens. In kind it is functional.
Experiment [4] addresses Human immunodeficiency virus type 1 reverse transcriptase (Human immunodeficiency virus 1, UniProt Q72547). Nature of the experiment: Inhibitory activity against HIV-1 reverse transcriptase. The method, boiled down: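 Recombinant HIV RT at 1 nM was combined with 40 nM Eu-chelate-labeled biotinylated DNA primer/RNA template and 100 nM Cy5-dUTP. Reactions were started with enzyme.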

The subject of experiment [5] is MT4. The experiment in a line: Antiviral activity against HIV-1 infected MT-4 cells; no significant activity uM. The format is functional, cell-based. Conditions: Homo sapiens. The method, boiled down: as §1

With `O=[N+]([O-])c1ccccc1[S+]([O-])c1ccccc1[N+](=O)[O-]`, the NS entry with MT4 [1] is “No significant activity”.
Consider `N#Cc1c(N)cccc1Sc1cc(Cl)cc(Cl)c1`, for which the values for the concentration for half-maximal inhibition (IC50) (with MT4 [2]; in experiment [4]) were 3000 nM and 120 nM, respectively. In the experiment with MT4 [3], this compound had an inhibition at 5 µM of 62%.
`COc1ccc(Sc2cccc(N)c2C#N)cc1`: the NS result with MT4 [5] was “no significant activity”. Moreover, the 50% inhibitory concentration (IC50) in experiment [4] is > 17000 nM.
